In ChEMBL document CHEMBL1687781, “Comparative biochemical and computational study of the role of naturally occurring mutations at Ambler positions 104 and 170 in GES β-lactamases” (Antimicrob Agents Chemother, 2010):
≈ marks a conversion by molar mass, not a printed value.

Legend:
Assay type in all cases: functional
Escherichia coli [1] = experiment: Antimicrobial activity against Escherichia coli DH5[alpha] transformed with pAC-ges1 plasmid encoding Beta-lactamase GES-1 E104, G170 mutant by Etest method
Escherichia coli [2] = experiment: Antimicrobial activity against Escherichia coli DH5[alpha] transformed with pAC-ges1 plasmid encoding Beta-lactamase GES-7 K104, G170 mutant by Etest method
Escherichia coli [3] = experiment: Antimicrobial activity against Escherichia coli DH5[alpha] transformed with pAC-ges1 plasmid encoding Beta-lactamase GES-2 E104, N170 mutant by Etest method
Escherichia coli [4] = experiment: Antimicrobial activity against Escherichia coli DH5[alpha] transformed with pAC-ges1 plasmid encoding Beta-lactamase GES-6 K104, S170 mutant by Etest method
Escherichia coli [5] = experiment: Antimicrobial activity against Escherichia coli DH5[alpha] transformed with pAC-ges1 plasmid encoding Beta-lactamase GES-13 K104, N170 mutant by Etest method
Escherichia coli [6] = experiment: Antimicrobial activity against Escherichia coli DH5[alpha] by Etest method
Escherichia coli [7] = experiment: Antimicrobial activity against Escherichia coli DH5[alpha] transformed with pAC-ges1 plasmid encoding Beta-lactamase GES-5 E104, S170 mutant by Etest method
Escherichia coli [8] = experiment: Antimicrobial activity against Escherichia coli DH5[alpha] transformed with pAC-ges1 plasmid encoding Beta-lactamase GES-1 E104, G170 mutant in presence of at 4 ug/ml Tazobactam by Etest method
How it was run: (§1)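 E. coli DH5α host, either untransformed or carrying pACYC184-based clones of the GES variant genes; the source gene came from integron plasmid pBC-ges1. MICs were read by Etest following the manufacturer's recommendations, with the inhibitor held at a fixed 4 μg/ml.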

Escherichia coli [9] = experiment: Antimicrobial activity against Escherichia coli DH5[alpha] transformed with pAC-ges1 plasmid encoding Beta-lactamase GES-7 K104, G170 mutant in presence of at 4 ug/ml Tazobactam by Etest method; how it was run: as §1
Escherichia coli [10] = experiment: Antimicrobial activity against Escherichia coli DH5[alpha] transformed with pAC-ges1 plasmid encoding Beta-lactamase GES-2 E104, N170 mutant in presence of at 4 ug/ml Tazobactam by Etest method; how it was run: as §1
Escherichia coli [11] = experiment: Antimicrobial activity against Escherichia coli DH5[alpha] transformed with pAC-ges1 plasmid encoding Beta-lactamase GES-5 E104, S170 mutant in presence of at 4 ug/ml Tazobactam by Etest method; how it was run: as §1
Escherichia coli [12] = experiment: Antimicrobial activity against Escherichia coli DH5[alpha] transformed with pAC-ges1 plasmid encoding Beta-lactamase GES-6 K104, S170 mutant in presence of at 4 ug/ml Tazobactam by Etest method; how it was run: as §1
Escherichia coli [13] = experiment: Antimicrobial activity against Escherichia coli DH5[alpha] transformed with pAC-ges1 plasmid encoding Beta-lactamase GES-13 K104, N170 mutant in presence of at 4 ug/ml Tazobactam by Etest method; how it was run: as §1
Escherichia coli [14] = experiment: Antimicrobial activity against Escherichia coli DH5[alpha] in presence of at 4 ug/ml Tazobactam by Etest method; how it was run: as §1

Structure (SMILES): CCN1CCN(C(=O)N[C@@H](C(=O)N[C@@H]2C(=O)N3[C@@H]2SC(C)(C)[C@@H]3C(=O)O)c2ccccc2)C(=O)C1=O [PIPERACILLIN]
- MIC (Escherichia coli [1]): 8 µg/mL (≈ 15.5 µM)
- MIC (Escherichia coli [2]): 12 µg/mL (≈ 23.2 µM)
- MIC (Escherichia coli [3]): 4 µg/mL (≈ 7.73 µM)
- MIC (Escherichia coli [4]): 12 µg/mL (≈ 23.2 µM)
- MIC (Escherichia coli [5]): 8 µg/mL (≈ 15.5 µM)
- MIC (Escherichia coli [6]): 4 µg/mL (≈ 7.73 µM)
- MIC (Escherichia coli [7]): 8 µg/mL (≈ 15.5 µM)
- MIC (Escherichia coli [8]): 1 µg/mL
- MIC (Escherichia coli [9]): 1 µg/mL
- MIC (Escherichia coli [10]): 1 µg/mL
- MIC (Escherichia coli [11]): 2 µg/mL
- MIC (Escherichia coli [12]): 2 µg/mL
- MIC (Escherichia coli [13]): 1 µg/mL
- MIC (Escherichia coli [14]): 1 µg/mL
